Sampled rows, rich in hits. Any-hit rate of the full collection: about 3.1%.
MEKK2wt PB1 HTS – modulators of MEK5 binding to wildtype MEKK2, primary screen, biochemical, multiplex bead flow cytometry, Alexa488-MEK5. 1.1% of 290,000 active. binding response (% of control), % at 10 µM. Mitogen-activated protein kinase kinase kinase 2 (Homo sapiens), Q9Y2U5. AID 1531, 2009. Alexa488-MEK5 binding to MEKK2 WT; actives lie on both sides; in the data active = binding response below about 67% or above about 130%
MEKK3 PB1 HTS – modulators of MEKK3-MEK5 PB1 binding, primary screen, biochemical, wildtype MEKK3, multiplex bead flow cytometry, Alexa488-MEK5. Mitogen-activated protein kinase kinase kinase 3 (Homo sapiens), Q99759. bead-based flow cytometry, Alexa488-MEK5 binding to MEKK3; actives lie on both sides; 0 = blocked by unlabeled MEK5, 100 = vehicle. binding response (% of control), % at 10 µM. 1.4% of 290,000 active;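 active = binding response more than 3 SD above or below the average of its plate-row segment, actives on both sides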;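 also: Alexa488 bead fluorescence after subtracting the streptavidin-only scavenger bead signal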
PREPL inhibitor – PREPL enzyme inhibitors, primary screen, biochemical, fluorescence polarization; AID 2751, 2010; recombinant PREPL, fluorescence polarization activity-based probe; inhibition, % at 5.96 µM; 0.68% of 320,000 active; Prolyl endopeptidase-like (Homo sapiens), Q4J6C6; in the data active = inhibition above about 43%
Target sequence (Q4J6C6 whole entry, looked up): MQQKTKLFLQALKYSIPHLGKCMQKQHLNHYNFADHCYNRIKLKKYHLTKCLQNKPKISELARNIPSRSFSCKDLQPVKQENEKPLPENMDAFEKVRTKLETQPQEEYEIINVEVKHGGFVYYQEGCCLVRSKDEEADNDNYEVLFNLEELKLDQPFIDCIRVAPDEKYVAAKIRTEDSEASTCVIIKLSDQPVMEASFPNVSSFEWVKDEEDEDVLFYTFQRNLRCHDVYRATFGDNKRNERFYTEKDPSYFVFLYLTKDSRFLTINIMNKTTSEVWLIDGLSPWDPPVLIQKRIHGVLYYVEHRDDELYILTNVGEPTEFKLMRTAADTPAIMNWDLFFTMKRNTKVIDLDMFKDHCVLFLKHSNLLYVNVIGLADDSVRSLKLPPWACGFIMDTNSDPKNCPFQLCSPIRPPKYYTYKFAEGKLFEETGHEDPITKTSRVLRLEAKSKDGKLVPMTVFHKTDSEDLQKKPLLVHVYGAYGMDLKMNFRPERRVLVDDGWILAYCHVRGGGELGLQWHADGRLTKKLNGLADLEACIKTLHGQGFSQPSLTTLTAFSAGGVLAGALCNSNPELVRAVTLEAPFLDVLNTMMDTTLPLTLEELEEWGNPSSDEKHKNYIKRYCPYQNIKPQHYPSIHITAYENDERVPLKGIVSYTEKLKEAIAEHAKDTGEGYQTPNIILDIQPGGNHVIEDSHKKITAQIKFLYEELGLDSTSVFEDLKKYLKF
UBC13 polyUb – UBC13 polyubiquitin chain formation inhibitors, primary screen, biochemical, TR-FRET, uHTS; inhibition, % at 20 µM; 0.47% of 330,000 active; AID 485273, 2010; Ubiquitin-conjugating enzyme E2 N (Homo sapiens), P61088; in the data active = inhibition above about 45%, passing the limit was not always enough
MEKK2mut PB1 HTS – MEK5 binding signal on mutant MEKK2 PB1, primary screen, biochemical, multiplex bead flow cytometry, Alexa488-MEK5; Alexa488-MEK5 binding to MEKK2 mutant; percent response, % at 10 µM; 0.35% of 290,000 active; AID 1530, 2009; in the data active = percent response above about 24%, passing the limit was not always enough
Apaf1 inhib – inhibitors of human Apaf-1 apoptosome, primary screen, biochemical, DEVD-Rh110 fluorescence, uHTS | AID 489030, 2010 | 0.71% of 330,000 active | inhibition, % at 20 µM | Apoptotic protease-activating factor 1 (Homo sapiens), O14727 | reconstituted apoptosome caspase-3 activity; active = inhibition of at least 40% at 20 µM
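Material: biochemical Apaf-1 apoptosome reconstitution. Medium: Hepes buffer, pH 7.5. Also added: cytochrome c activation, bis-DEVD rhodamine 110 substrate. Timing: 30 min compound preincubation, 50 min activation, room temperature. Measured by: rhodamine 110 fluorescence at Ex 480/Em 540 nm.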
MEKK2wt confirm – modulators of MEK5 binding to wildtype MEKK2, confirmation, biochemical, single concentration, multiplex bead flow cytometry; shares compounds with MEKK3 PB1 HTS; binding response (% of control), % at 10 µM; 2.4% of 5,900 active; AID 1892, 2009; Alexa488-MEK5 binding to MEKK2 WT; actives lie on both sides; in the data active = binding response below about 16% or above about 210%; inactive = in between
MEKK2mut confirm – mutant MEKK2 PB1-MEK5 binding signal retest – biochemical, single concentration, multiplex bead flow cytometry, confirmation. shares compounds with MEKK3 PB1 HTS. percent response, % at 10 µM. AID 1893, 2009. Alexa488-MEK5 binding to MEKK2 mutant. 2% of 5,900 active; in the data active = percent response mostly above about 71%, no sharp cut-off; inactive = mostly below about 38%;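 also: higher means compound restores mutant binding toward wildtype level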
MEKK3 confirm – MEKK3 wild-type PB1 binding to MEK5, inhibitors, confirmation, biochemical, bead multiplex flow cytometry, single concentration, wildtype; shares compounds with MEKK3 PB1 HTS; Alexa488-MEK5 binding to MEKK3; hits give low values; binding response (% of control), % at 10 µM; 1.8% of 5,900 active;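 active = binding response below 72% of control, or above a set upper limit, though filed actives all read lower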;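 also: lower values mean stronger disruption of MEK5 binding to MEKK3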
Each line names hits and unclear results; the compound was inactive in the other large screens (follow-up assays come after a bar, where shown); [ ] = dose if it differs, or a comment.

COCCN(CC(=O)Nc1cccc(S(=O)(=O)N2CCCC2)c1)Cc1nc2ccccc2c(=O)[nH]1	none (no result: MEKK2wt PB1 HTS, MEKK3 PB1 HTS, PREPL inhibitor, MEKK2mut PB1 HTS)
CCN(CC(=O)Nc1ccc(NC(C)=O)cc1)C(=O)C(c1ccccc1)c1ccccc1	MEKK3 PB1 HTS 131.0 | MEKK2wt confirm inactive | MEKK2mut confirm inactive | MEKK3 confirm inactive
CCOC(=O)CC(=O)CSc1nccc(-c2cccnc2)n1	MEKK3 PB1 HTS 43[inhibitor] | MEKK2wt confirm inactive | MEKK2mut confirm inactive | MEKK3 confirm inactive
Cc1ccc(C(=O)CSc2nnc(-c3ccccc3)o2)cc1	MEKK2wt PB1 HTS -2.0[inhibitor], MEKK3 PB1 HTS 1.0[inhibitor] | MEKK2wt confirm inactive | MEKK2mut confirm inactive | MEKK3 confirm inactive
OCCOCCOc1ccc(-c2nn[nH]n2)cc1	MEKK3 PB1 HTS 74.0[inhibitor] | MEKK2wt confirm inactive | MEKK2mut confirm inactive | MEKK3 confirm inactive
CN(C)CCCN(C(=O)c1ccc(S(=O)(=O)N(C)C2CCCCC2)cc1)c1nc2ccc(F)cc2s1	MEKK2wt PB1 HTS 163, MEKK2mut PB1 HTS 28 | MEKK2wt confirm inactive | MEKK2mut confirm inactive | MEKK3 confirm inactive
Cc1[nH]c(-c2ccc(F)cc2)cc1C(=O)N1CCN(c2cccc(Cl)c2)CC1	none (no result: PREPL inhibitor)
CCCCOC(=O)Cn1c(=O)n(CC(=O)OCCCC)c2ccccc21	none
O=S(=O)(NCc1ccccn1)c1cc(C(F)(F)F)ccc1Cl	none
CCc1nc2ccccc2n1CC(=O)NC1CCS(=O)(=O)C1 (centres undefined)	none (no result: MEKK2wt PB1 HTS, MEKK3 PB1 HTS, MEKK2mut PB1 HTS)
O=C(Nc1ccccc1C(=O)N1CCCCC1)c1cccs1	none
Clc1ccc(CNCCCSc2ncccn2)cc1	none
COC(=O)c1ccc(/C=C(\C#N)c2ccccn2)cc1	MEKK2wt PB1 HTS 1.0[inhibitor], MEKK3 PB1 HTS 2.0[inhibitor] | MEKK2wt confirm inactive | MEKK2mut confirm inactive | MEKK3 confirm inactive
CCC(=O)C1CCCN(C(=O)c2cccc(OC3CCN(S(C)(=O)=O)CC3)c2)C1 (centres undefined)	none
CCc1ccc(C(C(=O)NCCOC)N(C(=O)Cn2nnc3ccccc32)c2cccnc2)cc1 (centres undefined)	MEKK2wt PB1 HTS 2.0[inhibitor], MEKK3 PB1 HTS 2.0[inhibitor] | MEKK2wt confirm inactive | MEKK2mut confirm inactive | MEKK3 confirm inactive
Cc1cccc(/C=N/c2sc3c(c2C(=O)OC(C)(C)C)CCN(C)C3)c1O	MEKK2wt PB1 HTS 141 | MEKK2wt confirm inactive | MEKK2mut confirm inactive | MEKK3 confirm inactive
C=CC[n+]1c(-c2ccc(Cl)cc2Cl)csc1Nc1c(C)n(C)n(-c2ccccc2)c1=O	none
COc1cccc2cc(C(=O)N(Cc3ccccc3)CC3CCCO3)c(=O)oc12 (centres undefined)	MEKK3 PB1 HTS 124 | MEKK2wt confirm inactive | MEKK2mut confirm inactive | MEKK3 confirm inactive
CC(=O)Nc1cc(C(=O)NCc2ccco2)ccc1Sc1ccc(Cl)cc1	none
COc1ccccc1NC(=O)Nc1nc(CC(=O)Nc2ccc(F)cc2)cs1	none (no result: MEKK2wt PB1 HTS, MEKK3 PB1 HTS, MEKK2mut PB1 HTS)
CC(=O)N1N=C(c2ccc(NS(C)(=O)=O)cc2)CC1c1ccc2nccnc2c1 (centres undefined)	none
COC(=O)c1ccc(N2C(=O)Nc3ccccc3N2O)cc1	MEKK3 PB1 HTS 50.0[inhibitor] | MEKK2wt confirm inactive | MEKK2mut confirm inactive | MEKK3 confirm inactive
CCCOc1ccc(C2=NNC(=O)CC2)cc1	MEKK3 PB1 HTS 68[inhibitor] | MEKK2wt confirm inactive | MEKK2mut confirm inactive | MEKK3 confirm inactive
CCOC(=O)C1(Cc2cccc(F)c2)CCN(Cc2nc(CC)[nH]c2C)CC1	MEKK3 PB1 HTS 71[inhibitor] (no result: MEKK2wt PB1 HTS) | MEKK2wt confirm inactive | MEKK2mut confirm inactive | MEKK3 confirm inactive
CCN(C(=O)CN1CCCCC1)C1(C)C(=O)c2ccccc2C1=O	MEKK3 PB1 HTS 140.0 | MEKK2wt confirm inactive | MEKK2mut confirm inactive | MEKK3 confirm inactive
Cc1ccsc1/C=N/N1CCN(C2c3ccccc3-c3ccccc32)CC1	MEKK3 PB1 HTS 82[inhibitor] | MEKK2wt confirm inactive | MEKK2mut confirm inactive | MEKK3 confirm inactive
NC(=S)Nc1ccc(C(F)(F)F)cc1Cl	none
CSc1ccc(CNCCCSc2ncccn2)cc1	MEKK2wt PB1 HTS 147.0, MEKK2mut PB1 HTS 25.0 | MEKK2wt confirm inactive | MEKK2mut confirm inactive | MEKK3 confirm inactive
O=C1CCCC(O)=C1N=Nc1ccc2c(c1)OCO2	MEKK3 PB1 HTS 146.0 | MEKK2wt confirm inactive | MEKK2mut confirm inactive | MEKK3 confirm inactive
CCOc1ccc(CN2CCN(c3cc(C)nc4c5c(C)cc(C)nc5nn34)CC2)cc1	none (no result: PREPL inhibitor, UBC13 polyUb, Apaf1 inhib)
CCOC(=O)c1c(/N=C/c2cc(C)ccc2O)sc2c1CCN(C)C2	none
CCCCN([C@H](CO)C(C)C)S(=O)(=O)c1ccccc1Br	none (no result: MEKK2wt PB1 HTS, MEKK3 PB1 HTS, PREPL inhibitor, UBC13 polyUb, MEKK2mut PB1 HTS)
O=C(NCc1ccccn1)c1c(-c2ccccc2)sc2ccccc12	none (no result: MEKK2wt PB1 HTS, MEKK3 PB1 HTS, MEKK2mut PB1 HTS)
COCc1cc(C)nc(SCC(=O)NC2CCCCC2C)c1C#N (centres undefined)	none
CCCN(CC(=O)Nc1cc(Cl)cc(Cl)c1)CC(=O)Nc1ccc(F)c(F)c1F	MEKK2wt PB1 HTS 165 | MEKK2wt confirm inactive | MEKK2mut confirm inactive | MEKK3 confirm inactive
